Screening data: PubChem BioAssay, Johns Hopkins Ion Channel Center
Shown are actives, neighbours in structure and some others; about 4.1% of the full set was active somewhere.
MrgX1 PAM: allosterically activates human MrgX1 receptor signaling. Q96LB2. MrgX1-HEK293, Fluo-4 calcium flux, FDSS; stronger effect = higher value. B-score at 10 µM. actives 0.63% (n = 310,000);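 active means plate-corrected calcium response at least 3 library SD above typical, normal starting fluorescence, not activating the receptor alone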;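 further: compound read alongside a low EC10 to EC30 dose of BAM8-22 agonist; peak minus trough fluorescence over baseline measured at the second addition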
MrgX1 ag: human MrgX1 receptor agonism, primary screen; MrgX1-HEK293 cells, Fluo-4 calcium fluorescence, agonist mode; stronger effect = higher value; B-score at 10 µM; actives 0.44% (n = 310,000);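 active means calcium response B-score plate-corrected fluorescence ratio at least 3 library SD, with starting fluorescence B-score inside 5 SD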
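System: HEK293 cells stably expressing human MrgX1 receptor; Dosing: test compound in the initial addition of three; Schedule: overnight plating, then 30 min 37 °C plus 30 min room-temperature dye loading; Detection: kinetic calcium dye fluorescence, Fluo-4 NW; Controls: per-plate positive and negative controls for Z′ factor.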
RGS4 inh: human RGS4 inhibition; P49798; HEK293 M3R/RGS4 inducible, Fluo-4 calcium flux; stronger effect = higher value; triggered by carbachol at its EC20; B-score at 10 µM; actives 0.45% (n = 310,000); AID 463165;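 active means B-score, a plate-corrected calcium signal, over three deviations above library mean, with baseline fluorescence within five deviations of library mean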;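 further: RGS4 expression induced by doxycycline in cells with stable M3 receptor; B-score is computed from the integrated fluorescence ratio over baseline after carbachol; higher B-score means a larger calcium signal and so more RGS4 inhibition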
Target sequence (P49798 whole entry, looked up): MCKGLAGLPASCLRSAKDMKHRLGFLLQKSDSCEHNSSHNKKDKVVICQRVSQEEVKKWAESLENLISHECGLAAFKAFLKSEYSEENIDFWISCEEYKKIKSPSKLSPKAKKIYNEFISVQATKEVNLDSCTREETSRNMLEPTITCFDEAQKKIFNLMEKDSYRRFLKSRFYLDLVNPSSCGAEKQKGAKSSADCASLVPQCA
Kir21 inh: inhibitors of mouse Kir2.1 inward-rectifier potassium channel; P35561; B-score at 10 µM; HEK293-Kir2.1, FluxOR thallium flux fluorescence; stronger effect = lower value; actives 0.85% (n = 310,000);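 active means fluorescence ratio B-score at or below minus 3 SD of library scores, with starting-brightness B-score within 2 SD, cut at about -4.2 in these data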;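 further: channel flux triggered by added potassium and thallium sulfate stimulus; B-score of peak minus minimum fluorescence over baseline after thallium stimulus; more negative B-score means stronger Kir2.1 block with less thallium influx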
Target sequence (P35561 whole entry, looked up): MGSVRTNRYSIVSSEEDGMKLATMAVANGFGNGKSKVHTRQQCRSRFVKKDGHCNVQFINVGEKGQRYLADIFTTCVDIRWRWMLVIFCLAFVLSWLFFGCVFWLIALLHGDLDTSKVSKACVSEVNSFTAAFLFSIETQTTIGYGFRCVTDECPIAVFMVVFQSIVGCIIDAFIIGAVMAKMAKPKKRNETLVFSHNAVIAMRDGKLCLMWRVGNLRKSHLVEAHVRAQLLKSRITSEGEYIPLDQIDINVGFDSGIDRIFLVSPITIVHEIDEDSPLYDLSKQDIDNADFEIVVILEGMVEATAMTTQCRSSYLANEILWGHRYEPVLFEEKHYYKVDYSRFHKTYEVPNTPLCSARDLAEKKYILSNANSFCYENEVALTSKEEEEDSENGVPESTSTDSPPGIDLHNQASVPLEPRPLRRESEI
MrgX1 antag: human MrgX1 receptor antagonism, primary screen. MRGX1-HEK293 calcium flux, Fluo-4, BAM8-22 antagonism; stronger effect = lower value. B-score at 10 µM. actives 1.3% (n = 310,000). Q96LB2;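 active means calcium-response B-score plate-corrected more than 3 library SD below zero, starting fluorescence within 5 deviations, no agonist response on first addition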;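 further: peak minus trough fluorescence over baseline after final BAM8-22 challenge near maximal dose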
RGS4 pot: RGS4 potentiation or activation; HEK293 M3R/inducible RGS4, carbachol calcium flux Fluo4; stronger effect = lower value; B-score at 10 µM; actives 0.92% (n = 310,000);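 active means B-score of the integrated calcium signal more than 4 SD below the library mean, with starting fluorescence not abnormally high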;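 further: negative B-score means reduced calcium response which marks RGS4 activation or potentiation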
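Test system: HEK293 cells with stable M3R and inducible RGS4; also added: carbachol at ECmax as muscarinic agonist stimulus; schedule: dye loading 30 min 37 °C, buffer rest 30 min RT; technique: kinetic calcium fluorescence imaging with Fluo4-AM dye, 2 µM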
Large screens that a line does not name were inactive.

CCOC(=O)c1c(CSc2ccc(CC)cc2)oc2ccc(O)c(CN(C)C)c12	Kir21 inh -15.7, MrgX1 antag -5.91
CC(C)(c1ccccc1)c1ccc(OCC(O)CNC2CCN(Cc3ccccc3)CC2)cc1 (centres undefined)	Kir21 inh -4.9
O=C(c1ccc(S(=O)(=O)N2CCCCC2)cc1)c1nnc(-c2ccc(Cl)cc2)o1	none (no result: MrgX1 PAM, MrgX1 ag, MrgX1 antag)
Cc1c(CN2CCC(n3nccc3NC(=O)C3CCOC3)CC2)[nH]c2ccccc12 (centres undefined)	none
Cc1cc(C)c2nc(N3C(=O)C(O)=C(C(=O)c4ccco4)C3c3ccco3)sc2c1 (centres undefined)	RGS4 pot -7.9
CCN=c1scc(-c2ccc(F)cc2)n1/N=C/c1ccccn1	none
O=C(NCCCN1CCOCC1)c1cn(-c2ccccc2)nc1-c1cccs1	Kir21 inh -4.5
COc1ccc(Cl)cc1S(=O)(=O)N1CCN=C1Cc1ccccc1	Kir21 inh -5.1
Cc1ccc(C(C)C)cc1S(=O)(=O)NCc1ccccn1	Kir21 inh -5.8
O=C(c1cccs1)N1N=C(c2ccccc2)CC1c1ccccc1 (centres undefined)	none
C=CCSc1nnc(C)c(/C=C/Nc2ccc(Cl)cc2)n1	RGS4 pot -7.5
Cc1ccc(NC(=O)CCN2CCCCC2)cc1	none
NS(=O)(=O)c1ccc(NC(=O)c2ccc(S(=O)(=O)N3CCc4ccccc43)cc2)cc1	none
Cc1cccc(NC(=O)CCS(=O)(=O)c2cccc3nsnc23)c1C	none
COc1cc(C(=O)Nc2ccccc2C(=O)Nc2ccccn2)cc(OC)c1OC	none
O=C(NCc1ccc(N2CCCC2=O)cc1)c1cn(CCc2ccccc2)nn1	none
Cc1nnc(SCc2cc(=O)[nH]c(/N=C(\N)Nc3ccccc3Sc3ccccc3)n2)s1	RGS4 pot -7.4
CCCCC1CC(CSC(=N)N)OC1=O (centres undefined)	none
COc1ccc(S(=O)(=O)N(CC(=O)NCC2CCCO2)Cc2ccccc2)cc1C (centres undefined)	none
COc1cc(N2CCCC2)c(OC)cc1/C=C(/C#N)c1ccc(F)cc1	MrgX1 antag -4.9
Cc1cccc(C(=O)OC(C)C(=O)Nc2ccc(S(=O)(=O)N3CCCC3)cc2)c1O (centres undefined)	RGS4 pot -7.3
O=C(c1ccccc1F)N1CCN(c2cccc(C(F)(F)F)c2)CC1	none
NC(=O)C1CCN(c2ccc3c(c2)S(=O)(=O)c2ccccc2C3=O)CC1	none
C=CCn1c(-c2ccccc2[N+](=O)[O-])n[nH]c1=S	none
COC(=O)c1ccc(N)c(N=CC2=C(O)CC(C)(C)CC2=O)c1	MrgX1 ag 27
Cc1cc(C)c(NC(=O)Cn2cnc3c(oc4ccccc43)c2=O)c(C)c1	none
CCC(=O)N1CCN(c2nc(CC)nc3sc4c(c23)CCCC4)CC1	none
Cc1cc(Nc2nc(Cl)c(Cl)cc2Cl)n(-c2ccccc2)n1	none
Cc1cc(C)n2nc3nc(N4CCCCC4)nc(-c4ccco4)c3c2n1	MrgX1 antag -4.7
CCCCN(CCCC)c1ccc(C(=O)c2ccccc2C(=O)O)c(O)c1	MrgX1 ag 42
Cc1nn(CCCC(=O)NCCc2ccccc2)c(C)c1[N+](=O)[O-]	MrgX1 PAM 7.2
COc1cc2c(cc1NC(=S)Nc1cccc(C(F)(F)F)c1)oc1ccccc12	MrgX1 antag -5.7
CSc1ccccc1NS(=O)(=O)c1cccc2nonc12	none
Cc1ccc(-c2csc(Nc3ccc(C(=O)O)cc3)[n+]2Cc2ccccc2)cc1	MrgX1 PAM 9.1
Cc1ccc(OCC(O)Cn2c(=N)n(CCN3CCCCC3)c3ccccc32)cc1 (centres undefined)	Kir21 inh -4.3
COc1ccc(NC(=O)c2cc(-c3ccccn3)nc3c(C)cc(C)cc23)c(C)c1	none
CN(C)CCN(C(=O)c1ccc(S(=O)(=O)N(C)c2ccccc2)cc1)c1nc2cc3c(cc2s1)OCCO3	RGS4 pot -7.8
CCCCn1c(SCc2cccc([N+](=O)[O-])c2)nc2ccsc2c1=O	RGS4 pot -8.05
CCCCn1c(N)c(-c2nc3ccccc3s2)c2c([N+](=O)[O-])nn(CC)c(=O)c21	none
Cc1ccccc1S(=O)(=O)Cc1ccc(C(=O)NC(C)c2ccc3c(c2)OCCO3)o1 (centres undefined)	none
Cc1ncsc1CCC(=O)N1CCCC(Nc2ccc(C(C)C)cc2)C1 (centres undefined)	MrgX1 antag -6.57
COc1ccc(/C=N/NC(=O)CCC(=O)Nc2ccccc2)cc1OC	none
Cn1c(CNc2nc(-c3ccccc3)cs2)nnc1SCC(=O)OC1CCCCC1	Kir21 inh -5.4
COc1ccc(NC(=O)CN2C(=O)/C(=C3\SC(=S)N(C4CCS(=O)(=O)C4)C3=O)c3ccccc32)cc1 (centres undefined)	MrgX1 PAM 11
CCOc1ccc(CC(=O)Nc2cc(=O)n(C)c(=O)n2C)cc1	none
CCC1CCCCN1C(=O)Nc1ccc(F)cc1 (centres undefined)	none
O=[N+]([O-])c1ccc(N/N=C/c2c[nH]c3ccccc23)cc1	MrgX1 antag -9.1
CCC(C)Oc1cc(-c2ccnc(Nc3cccc(Cl)c3)n2)ccn1 (centres undefined)	none
CC(=O)c1cc(NC(=O)c2ccc(Cl)cc2)c(=O)oc1/C=C/N(C)C	MrgX1 ag 38
CC(C)CC(=O)/C=C/n1c(=S)oc2ccccc21	none
NC(=O)c1ncc(C(F)(F)F)cc1Cl	none
COc1ccccc1OCC(O)Cn1c(=N)n(Cc2ccccc2)c2ccccc21 (centres undefined)	Kir21 inh -4.6
COC(=O)/C=C1/S/C(=N/NC(=O)c2ccccc2C)NC1=O	MrgX1 antag -8.23
Cc1csc(N/N=C/c2c(F)cccc2Cl)n1	MrgX1 PAM 9.76
Cc1ccc(OCc2n[nH]c(=S)n2-c2ccc(Cl)cc2)cc1	none
Cc1ccc(C(=O)N/N=C/C=C/c2ccccc2)o1	MrgX1 antag -7.01
O=C(Nc1ccccc1C(F)(F)F)N1CCN(C(c2ccccc2)c2ccccc2)CC1	MrgX1 antag -7.1
Cc1ccc(-n2cc(CNCCCn3ccnc3C)c(-c3ccc(F)cc3)n2)cc1	Kir21 inh -7.93
CCc1cc(OCCCCNCc2ccccc2)ccc1Cl	Kir21 inh -11
COc1cc(/C=C2/C(=O)N(c3cccc(Br)c3)N=C2C)cc(OC)c1O	MrgX1 ag 62
O=C(CSc1nnc(-c2ccccc2)n1Cc1ccccc1)N1CCCC1	none
CCOC(=O)C1=C(N)OC2=C(C(=O)CC(C)C2)C1c1cccnc1 (centres undefined)	none
COc1ccccc1CCNCc1ccc(OC)c(OCc2ccccc2)c1	Kir21 inh -8.5
CN(C(=O)COC(=O)c1ccc(=O)n(Cc2ccccc2)n1)C1CCS(=O)(=O)C1 (centres undefined)	none
CCCc1nnc(NC(=O)CC(=O)OCC)s1	none
C=CCn1c(-c2ccc([N+](=O)[O-])cc2)n[nH]c1=S	RGS4 pot -7.7
O=C(Nc1cc2cc([N+](=O)[O-])ccc2oc1=O)c1cccs1	none
